Values belong to the compound of their own block, whether it stands above or below them.
Experiments:
Rat [1] = assay: concentration in plasma after dosing; settings: 3 h; dosed: Wyeth-14643; 2.0 mg/kg; oral; Male; Sprague-Dawley
Rat [2] = assay: concentration in plasma after dosing; settings: dosed: Wyeth-14643, 1.0 mg/kg, oral, Male, Sprague-Dawley
Rat [3] = assay: concentration in plasma after dosing; settings: dosed: Wyeth-14643, 5.0 mg/kg, oral, Male, Sprague-Dawley
Rat [4] = assay: concentration in heart after dosing; settings: 1 h; dosed: Bis 2-Chloroethoxy Methane; 20 mg/kg; iv; Male; F344
Rat [5] = assay: concentration in heart after dosing; settings: 5 h; dosed: Bis 2-Chloroethoxy Methane; 20 mg/kg; iv; Female; F344
Rat [6] = assay: concentration in heart after dosing; settings: 4 h; dosed: Bis 2-Chloroethoxy Methane; 20 mg/kg; iv; Female; F344
Rat [7] = assay: concentration in thymus after dosing; settings: 2 h; dosed: Bis 2-Chloroethoxy Methane; 20 mg/kg; iv; Male; F344
Rat [8] = assay: concentration in plasma after dosing; settings: 3 h; dosed: Bis 2-Chloroethoxy Methane; 20 mg/kg; iv; Male; F344
Rat [9] = assay: concentration in liver after dosing; settings: 1 h; dosed: Fluorotelomer alcohol 8+2; 24 mg/kg; oral; Male; Harlan Sprague Dawley
Rat [10] = assay: concentration in brain after dosing; settings: 6 h; dosed: Fluorotelomer alcohol 8+2; 24 mg/kg; oral; Male; Harlan Sprague Dawley
Rat [11] = assay: concentration in liver after dosing; settings: 1 h; dosed: Fluorotelomer alcohol 8+2; 80 mg/kg; oral; Female; Harlan Sprague Dawley
Rat [12] = assay: concentration in brain after dosing; settings: 6 h; dosed: Fluorotelomer alcohol 8+2; 80 mg/kg; oral; Female; Harlan Sprague Dawley
Rat [13] = assay: concentration in plasma after dosing; settings: dosed: Fluorotelomer alcohol 8+2, 12 mg/kg, iv, Male, F344
Rat [14] = assay: concentration in plasma after dosing; settings: dosed: Fluorotelomer alcohol 8+2, 40 mg/kg, iv, Male, F344
Rat [15] = assay: concentration in plasma after dosing; settings: dosed: Fluorotelomer alcohol 8+2, 12 mg/kg, iv, Male, F344; remark: listed apart in the source
Rat [16] = assay: concentration in plasma after dosing; settings: dosed: Fluorotelomer alcohol 8+2, 12 mg/kg, oral, Male, Harlan Sprague Dawley
Rat [17] = assay: concentration in plasma after dosing; settings: 5 min; dosed: Fluorotelomer alcohol 8+2; 12 mg/kg; iv; Male; F344
Rat [18] = assay: concentration in plasma after dosing; settings: 0.25 h; dosed: Di-n-butyl phthalate; 100 mg/kg; oral; Male; Sprague-Dawley
Rat [19] = assay: concentration in plasma after dosing; settings: 6 h; dosed: Di-n-butyl phthalate; 50 mg/kg; oral; Male; Sprague-Dawley
Rat [20] = assay: concentration in plasma after dosing; settings: 10 h; dosed: Di-n-butyl phthalate; 100 mg/kg; oral; Male; Sprague-Dawley
Rat [21] = assay: concentration in plasma after dosing; settings: 10 h; dosed: Di-n-butyl phthalate; 50 mg/kg; oral; Male; Sprague-Dawley
Rat [22] = assay: concentration in plasma after dosing; settings: 5 min; dosed: Di-n-butyl phthalate; 100 mg/kg; oral; Male; Sprague-Dawley
Rat [23] = assay: concentration in liver after dosing; settings: 1 h; dosed: Perfluorodecanoic acid; 10 mg/kg; oral; Female; Harlan Sprague Dawley
Rat [24] = assay: concentration in brain after dosing; settings: 864 h; dosed: Perfluorodecanoic acid; 10 mg/kg; oral; Female; Harlan Sprague Dawley
Rat [25] = assay: concentration in liver after dosing; settings: 3360 h; dosed: Perfluorodecanoic acid; 10 mg/kg; oral; Male; Harlan Sprague Dawley
Rat [26] = assay: concentration in plasma after dosing; settings: dosed: Perfluorodecanoic acid, 2 mg/kg, iv, Male, F344
Rat [27] = assay: concentration in plasma after dosing; settings: dosed: Perfluorodecanoic acid, 2 mg/kg, oral, Male, Harlan Sprague Dawley
Rat [28] = assay: concentration in plasma after dosing; settings: 3 h; dosed: Primidone; 30 mg/kg; oral; Male; F344
Rat [29] = assay: concentration in plasma after dosing; settings: 12 h; dosed: Primidone; 130 mg/kg; oral; Male; Harlan Sprague Dawley
Rat [30] = assay: concentration in heart after dosing; settings: 40 min; dosed: Thiodiglycolic Acid; 20 mg/kg; iv; Female; Harlan Sprague Dawley
Rat [31] = assay: concentration in liver after dosing; settings: 1 h; dosed: Thiodiglycolic Acid; 20 mg/kg; iv; Female; Harlan Sprague Dawley
Rat [32] = assay: concentration in thymus after dosing; settings: 5.333 h; dosed: Thiodiglycolic Acid; 20 mg/kg; iv; Female; Harlan Sprague Dawley
Rat [33] = assay: concentration in plasma after dosing; settings: 5 min; dosed: dichloroacetic acid; 10 mg/kg; oral; Male; Harlan Sprague Dawley
human = assay: concentration in plasma after dosing; negative times count back from the end of exposure; settings: dosed: trichloroethylene, 100 ppm, inhalation, duration: 4 hr, person, during exposure
Procedure, shortened: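 Data points giving concentration or amount against time came from published in vivo toxicokinetic studies and from two structured collections. PubMed searching, classifier screening and manual review located the studies. Most points were digitised from plot screenshots using WebPlotDigitizer, the rest were copied from tables, and all keep their reported units.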

concentration in plasma (Rat [1]): 426 ng/mL | concentration in plasma (Rat [2]; 0.25 h): 397 ng/mL | concentration in plasma (Rat [2]; 4 h): 308 ng/mL | concentration in plasma (Rat [3]; 2 h): 1920 ng/mL | concentration in plasma (Rat [3]; 6 h): 999 ng/mL
Structure (SMILES): Cc1cccc(Nc2cc(Cl)nc(SCC(=O)O)n2)c1C

Structure (SMILES): ClCCOCOCCCl [Bis 2-Chloroethoxy Methane]
concentration in heart (Rat [4]): 1380 ng/g | concentration in heart (Rat [5]): 27.4 ng/g | concentration in heart (Rat [6]): 55.5 ng/g | concentration in thymus (Rat [7]): 478 ng/g | concentration in plasma (Rat [8]): 123 ng/mL

concentration in liver (Rat [9]): 4650 ng/g | concentration in brain (Rat [10]): 544 ng/g | concentration in liver (Rat [11]): 7790 ng/g | concentration in brain (Rat [12]): 1310 ng/g | concentration in plasma (Rat [13]; 0.75 h): 818 ng/mL | concentration in plasma (Rat [13]; 12 h): 14.2 ng/mL | concentration in plasma (Rat [14]; 5 min): 23200 ng/mL | concentration in plasma (Rat [14]; 3 h): 505 ng/mL | concentration in plasma (Rat [15]; 0.25 h): 1430 ng/mL | concentration in plasma (Rat [15]; 24 h): 10.2 ng/mL | concentration in plasma (Rat [16]; 0.5 h): 274 ng/mL | concentration in plasma (Rat [16]; 9 h): 10.3 ng/mL | concentration in plasma (Rat [17]): 3800 ng/mL
Structure (SMILES): OCCC(F)(F)C(F)(F)C(F)(F)C(F)(F)C(F)(F)C(F)(F)C(F)(F)C(F)(F)F [Fluorotelomer alcohol 8+2]

Structure (SMILES): CCCCOC(=O)c1ccccc1C(=O)O [Mono-n-butyl phthalate]
concentration in plasma (Rat [18]): 13200 ng/mL | concentration in plasma (Rat [19]): 2060 ng/mL | concentration in plasma (Rat [20]): 2010 ng/mL | concentration in plasma (Rat [21]): 1170 ng/mL | concentration in plasma (Rat [22]): 1430 ng/mL

Structure (SMILES): O=C(O)C(F)(F)C(F)(F)C(F)(F)C(F)(F)C(F)(F)C(F)(F)C(F)(F)C(F)(F)C(F)(F)F [Perfluorodecanoic acid]
concentration in liver (Rat [23]): 48900 ng/g | concentration in brain (Rat [24]): 1220 ng/g | concentration in liver (Rat [25]): 13300 ng/g | concentration in plasma (Rat [26]; 12 h): 6270 ng/mL | concentration in plasma (Rat [26]; 1200 h): 874 ng/mL | concentration in plasma (Rat [27]; 0.5 h): 2500 ng/mL | concentration in plasma (Rat [27]; 24 h): 7510 ng/mL | concentration in plasma (Rat [27]; 1848 h): 1090 ng/mL

Structure (SMILES): CCC1(c2ccccc2)C(=O)NC(=O)NC1=O [Phenobarbital]
concentration in plasma (Rat [28]): 2460 ng/mL | concentration in plasma (Rat [29]): 2490 ng/mL

Structure (SMILES): O=C(O)CSCC(=O)O [Thiodiglycolic Acid]
concentration in heart (Rat [30]): 2840 ng/g | concentration in liver (Rat [31]): 60100 ng/g | concentration in thymus (Rat [32]): 547 ng/g

Structure (SMILES): O=C(O)C(Cl)Cl [dichloroacetic acid]
concentration in plasma (Rat [33]): 430 ng/mL | concentration in plasma (human; -1 h): 5 ng/mL | concentration in plasma (human; -2 h): 4 ng/mL | concentration in plasma (human; -3 h): 5 ng/mL
